Test results taken from PMC7610535 (Nature chemical biology, 2020).
pKd: −log10 of the molar value.

Key:
AURORA-A [1] = target: T1, AURORA-A (Homo sapiens, UniProt O14965); test: Immunoblot of AURORA-A in compound-treated MV4-11 cells; format: cell-based
T1 sequence (O14965 1-403): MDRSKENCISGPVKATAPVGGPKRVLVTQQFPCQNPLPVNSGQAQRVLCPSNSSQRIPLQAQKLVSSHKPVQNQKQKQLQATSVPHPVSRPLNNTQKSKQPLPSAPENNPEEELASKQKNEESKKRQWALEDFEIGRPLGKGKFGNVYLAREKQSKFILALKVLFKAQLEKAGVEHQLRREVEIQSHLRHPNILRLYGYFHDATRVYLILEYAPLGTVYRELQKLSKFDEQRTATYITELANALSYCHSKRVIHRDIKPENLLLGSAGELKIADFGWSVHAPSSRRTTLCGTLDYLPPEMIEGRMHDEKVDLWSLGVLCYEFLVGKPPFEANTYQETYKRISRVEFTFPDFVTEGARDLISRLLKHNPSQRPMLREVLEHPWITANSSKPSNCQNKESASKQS

AURORA-A [2] = target: T1, AURORA-A; test: AURORA-A-NanoLuc target engagement assay; format: binding; details: AURORA-A vs AURORA-B, depending on experimental conditions (BRET, Kinobeads)
MV4-11 cells = test: BrdU/PI flow cytometry, cell cycle distribution of MV4-11 cells; format: cell-based, human; details: 1 µM, 12 hours
How it was run: (§1)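 Cells were pulsed with 10 µM BrdU for 1 h, washed in ice-cold PBS and fixed overnight in 80% ethanol at −20 °C. After a 1% BSA/PBS-T wash, they were stained 30 min at 37 °C with RNase A (24 µg/ml) and propidium iodide (54 µM), then analysed by flow cytometry. For IMR5, the EtOH-treated cells of the doxycycline-inducible line served as the non-overexpressing cells.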

AK2 = AK2 (Homo sapiens, UniProt P54819); test: Kinobead selectivity profiling: AK2; format: binding
IMR5 cells = test: BrdU/PI flow cytometry, cell cycle distribution of IMR5 cells; format: cell-based, human; details: IMR5 cells without ectopic AURORA-A, 1 µM, 18 hours
How it was run: as §1

- difference of affinities for AURORA-A and AURORA-B (AURORA-A [2]): 3- to 50 fold
- pKd (AK2): 6.67
SMILES: COc1cc(Nc2ncc3c(n2)-c2ccc(Cl)cc2C(c2c(F)cccc2OC)=NC3)ccc1C(=O)O [Alisertib, alisertib, reference compound]
- reduction of steady-state AURORA-A levels (in words) (AURORA-A [1]): did not decrease AURORA-A levels, but instead substantially increased it
- cell cycle distribution (MV4-11 cells): almost all cells arrested in G2/M
- cell cycle distribution (IMR5 cells): led to G2/M arrest
